# Compound activity as filed in PubChem BioAssay.
# The list is not random: actives were taken first. Their share in the collection is about 1.7%.
# CFTR F508del cor – F508del CFTR correction, initial screen, CFBE line, single point; activity (quench increase), % at 7.58 µM; 0.36% of 350,000 active; CFBE cells, YFP halide quenching; stimulated with forskolin plus potentiator P3; % fluorescence drop versus neutral controls;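 active = mean added fluorescence quench of at least 8% versus neutral control, with both replicates also reaching 8%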;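 also: cells transiently co-express mutant CFTR-F508del with the halide-sensitive YFP; corrector assay measuring rescue of mutant channel to the surface after 24 h compound exposure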
# Ecoli rRNA inh – reduced GFP signal of wild-type E. coli, primary screen, bacterial rRNA inhibitor project, GFP/RFP fluorescence, OD600, single point. E. coli WT GFP vs humanized-ribosome RFP mutants, 24 h; active compounds read low; DMSO median 0, no signal -100. GFP signal change (wild-type ribosome), % (no concentration beside the values). 1.6% of 350,000 active. AID 720706, 2013;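 active = significant combined selectivity score with lowered wild-type GFP, culture density cut under 30%, mutant RFP and density less affected; inactive = any of these conditions unmet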
# CaV13 ICDI inh – Disruptors of the CACNA1D IQ motif to Ca2+-dependent inactivation inhibitor domain association, primary screening, Förster resonance energy transfer in intact living …. 0.098% of 340,000 active. HEK cells, CFP/YFP FRET ICDI-IQ, plate reader, 10 min; percent FRET-ratio fall versus neutral wells. inhibition, % at 12.3 µM;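 active = mean replicate inhibition of at least 30% and at least 1% of replicates passing that level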;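 also: 0% = median of the neutral control wells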
# Cneo AK release – Cryptococcus neoformans cell lysis inducers, primary screen, AK release luminescence, single concentration. C. neoformans lysis, adenylate kinase release luminescence, 4 h; normalised: neutral wells 0, clomiphene wells 100. lysis activity, % at 15 µM. 0.2% of 360,000 active. AID 651654, 2012;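 active = mean lysis activity across replicates of at least 80%, whatever share of replicates individually reach that level; inactive = mean lysis activity below 80%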
#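 Test system: log-phase Cryptococcus neoformans yeast cells; Quantity: yeast cell density of 5 × 10^6 cells/mL; Buffer or medium: YPD; Doses: single compound concentration per well; Timing: 4 h at 37 °C static, read 1 h later; Measured by: AK luminescence; Read-out basis: lysis from increased AK signal; Control set: Clomiphene as positive control.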
# Active calls of the source: *; nt = no result given.
SMILES,CFTR F508del cor,Ecoli rRNA inh,CaV13 ICDI inh,Cneo AK release
COc1ccc(CN(C)C(=O)COC(=O)c2c(-c3ccccc3Cl)noc2C)cc1,-1,-27*,-7,0
O=C(Nc1ccccc1)N1CCCCN2[C@@H](CO)[C@H](c3ccc(C#Cc4ccccc4)cc3)[C@@H]2C1,8.1*,-55,nt,1
COC(=O)/C=C/c1ccccc1S(=O)(=O)N(Cc1ccccc1)Cc1ccco1,8.3*,nt,-5,3
Cc1ccc(N(C)S(=O)(=O)c2ccc(-c3cnc(C4CC4)o3)cc2)cc1,8.3*,-3,-16,-8
CCN1C(=O)[C@H]2[C@@H](c3ccc(-c4ccc(Cl)c(Cl)c4)c(OC)c3)N[C@@](C)(C(=O)OC)[C@H]2C1=O,-1,0,-11,-3
Cc1ccc(-c2nnc(N3CCN(C(=O)c4cccs4)CC3)c3ccccc23)cc1,-4,-23,-5,nt
Cc1c(OCC(=O)NCCN2CCOCC2)ccc2c3c(c(=O)oc12)CCC3,11*,-5,-7,0
COc1ccc(-c2nc3ccc(Cl)cn3c2Cc2cccc(Cl)c2)cc1OC,2,-16,-4,1
Cc1cc(C)c(S(=O)(=O)Nc2ccc(Cl)cn2)c(C)c1,-1,-31*,-2,0
C[C@@H]1CN([C@@H](C)CO)C(=O)c2cc(C#CC3(O)CCCC3)cnc2O[C@@H]1CN(C)Cc1cccnc1,0,4,nt,nt
CCCN(CC(=O)Nc1ccc(F)c(F)c1F)Cc1cc(=O)n2ccsc2n1,2,5,3,nt
CCCN1C[C@H](C)[C@H](OC)CN(C)C(=O)c2cc(NC(=O)Nc3c(C)noc3C)ccc2OC[C@H]1C,-2,5,nt,-6
O=C(Nc1ccccc1)N1C[C@H]2[C@@H](c3ccccc31)[C@H](CO)N2C(=O)c1ccccc1F,3,3,nt,-1
C[C@H]1CN([C@@H](C)CO)C(=O)CCCn2cc(nn2)CO[C@H]1CN(C)Cc1ccc(C(=O)O)cc1,2,0,nt,nt
COc1ccccc1-c1nnc(C2CCN(S(=O)(=O)c3ccc([N+](=O)[O-])cc3)CC2)o1,0,9,-18,-2
O=C(C1CC1)N1CC2(C1)[C@H](c1ccccc1)[C@H](CO)N2CCC(F)(F)F,3,-1,nt,nt
COc1cccc(S(=O)(=O)N2C[C@@H](O)COC[C@H]3O[C@H](CC(=O)N4CCN(C)CC4)CC[C@@H]32)c1,3,3,nt,85*
Cc1ccc(S(=O)(=O)N(C)C[C@H]2Oc3c(NS(=O)(=O)c4c(C)noc4C)cccc3C(=O)N([C@H](C)CO)C[C@H]2C)cc1,-1,-4,nt,-1
CCC(=O)Nc1ccc2c(c1)C(=O)N(C)C[C@H](OC)[C@@H](C)CN[C@H](C)CO2,-2,3,nt,84*
CCOc1ccccc1N1CCN(C(=O)c2ccc3[nH]c4c(c3c2)CCCC4)CC1,nt,-27*,-4,3
COc1ccc(Cn2nnnc2CN2CCC(O)(c3ccccc3F)CC2)cc1,1,0,2,nt
Cc1cc(Sc2nnc(/N=C/N(C)C)s2)c2ccccc2n1,0,-20*,-5,-4
CCOc1ccc(OCC(=O)NCCc2nc3ccccc3[nH]2)cc1,nt,nt,-4,1
COc1ccccc1-c1nnc(C2CCN(S(=O)(=O)c3ccccc3[N+](=O)[O-])CC2)o1,0,-18*,-14,-2
CN1C(=O)c2cc(NC(=O)Cc3cccs3)ccc2OC[C@H]2O[C@H](CC(=O)O)CC[C@@H]21,0,5,nt,65
SMILES,CFTR F508del cor,Ecoli rRNA inh,CaV13 ICDI inh,Cneo AK release
O=C(O)c1ccc(-c2ccc(/C=C3\NC(=O)N(Cc4ccc(Cl)cc4)C3=O)o2)cc1,1,3,48*,3
COc1cccc(NC(=O)N(C)C[C@H]2OCc3ccccc3-c3c(n(C)c4ccccc34)C(=O)N([C@@H](C)CO)C[C@@H]2C)c1,-1,-10,nt,0
Cc1onc(-c2ccccc2Cl)c1C(=O)N[C@@H](C)c1ccccc1,0,-21*,-14,-1
COc1ccc(/C=C(\CC(=O)O)c2nc3ccccc3s2)cc1O,0,-25*,2,0
CCCNC(=O)C[C@@H]1CC[C@H]2[C@@H](COc3ccc(NC(=O)C4CCOCC4)cc3C(=O)N2C)O1,1,4,nt,58
Cn1cnnc1SCC(=O)Nc1ccc2nc(SCc3ccccc3F)sc2c1,-1,-23*,-7,-5
NC(=O)c1cc(C(=O)c2ccc(Cl)cc2)c[nH]1,0,-23*,4,nt
C[C@H](CO)N1C[C@H](C)[C@H](CN(C)Cc2cccc(C(F)(F)F)c2)Oc2ncccc2C1=O,0,5,nt,nt
CCCN(C)C[C@@H]1OCCCC[C@H](C)Oc2ccc(NC(=O)C3CCCCC3)cc2C(=O)N([C@H](C)CO)C[C@@H]1C,nt,0,nt,nt
O=C(Nc1ccc(S(=O)(=O)Nc2nccs2)cc1)c1cnc(Cl)c(Cl)c1,0,-29*,-4,nt
Cc1noc(C)c1NC(=O)NCC[C@@H]1CC[C@@H](NC(=O)Cc2cccnc2)[C@@H](CO)O1,0,-5,nt,5
COc1ccc(S(=O)(=O)Nc2ccc3c(c2)C(=O)N([C@H](C)CO)C[C@@H](C)[C@@H](CN(C)C(=O)NC2CCCCC2)O3)cc1,-4,-1,nt,-2
CC(C)CC#Cc1ccc([C@H]2[C@H](CO)N3C(=O)CN(C(=O)Nc4cc(F)ccc4F)C[C@@H]23)cc1,11*,-8,nt,nt
CC(=O)Nc1cccc2c1O[C@H](CN(C)C(C)=O)[C@H](C)CN(C)C2=O,nt,0,nt,nt
CCCCCCN1C[C@H](O)[C@@H](n2cc(C3CC3)nn2)C[C@@H]1c1ccccc1,0,-16*,-3,2
CCCNC(=O)N(C)C[C@H]1N[C@@H](CO)[C@@H]1c1ccc(C2=CCCCC2)cc1,-5,3,nt,3
CSc1ccccc1NC(=S)N/N=C/c1cccn1Cc1cccc(C)c1,-2,12,-3,nt
CCCNC(=O)N1C[C@H](C)[C@H](OC)CN(C)C(=O)c2cc(NC(=O)C3CCC3)ccc2OC[C@H]1C,-1,3,nt,nt
CN1CCN(C(=O)c2ccc(CN(c3ccccc3)S(=O)(=O)c3ccccc3)cc2)CC1,12*,-4,8,-1
Clc1cccc(-c2ccc(C=Nc3ccc(N4CCOCC4)cc3)o2)c1Cl,14*,-10,-9,nt
O=C(Nc1ccccc1)N1CCCCN2[C@@H](CO)[C@@H](c3ccc(C#CC4CC4)cc3)[C@@H]2C1,-3,-50,nt,4
CO[C@@H](CN(C)Cc1cc(F)ccc1F)[C@@H](C)CN([C@H](C)CO)S(=O)(=O)c1ccc(F)cc1,-1,nt,nt,102*
C[C@@H]1CN([C@@H](C)CO)C(=O)c2cccc(NS(=O)(=O)c3cn(C)cn3)c2O[C@@H]1CN(C)CC1CC1,-1,1,nt,0
CC(C)c1c(O)ccc2c1CC[C@H]1C(C)(C)CCC[C@]21C,9.0*,-14*,-5,0
